Reference: ChEMBL document CHEMBL4177753, “Structural Modification of Natural Product Ganomycin I Leading to Discovery of a α-Glucosidase and HMG-CoA Reductase Dual Inhibitor Improving Obesity and Metabolic Dysfunction in Vivo” (J Med Chem, 2018)
Calls of active or inactive are those of the source. The rule behind the calls is not given here.

Assays:
Mus musculus [1] = experiment: Hypolipidemic activity in antibiotic-treated ob/ob mouse assessed as decrease in plasma triglycerides levels at 3 mg/kg administered daily via oral gavage for 3 weeks; format: functional, organism-based
Method in brief: (§1)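 Male ob/ob mice pretreated three weeks with ampicillin (1 g/L), vancomycin, neomycin, gentamycin and erythromycin. Groups of n = 8 given 3.0 mg/kg/day orally in soybean vehicle versus vehicle. Plasma and hepatic lipids, fasting glucose, OGTT (glucose 2 g/kg after overnight fast) and HbA1c measured.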

[2] = AUC (0 to infinity) in Sprague-Dawley rat at 2 mg/kg, po; format: ADME, organism-based; set-up: dose 2 mg/kg, route oral, time infinity; conditions: in vivo
Method in brief: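 Male Sprague-Dawley rats (n = 6, 0.21–0.23 kg), single oral dose 2.0 mg/kg. Orbital blood sampled 0–16 h into heparinized tubes. Plasma was protein-precipitated with methanol, with internal standard added. Quantified by UPLC-ESI(+)-QTOF-MS in SIM mode on a C18 column with a methanol/0.3% formic acid water gradient. Linear range 0.54–107 ng/ml.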

Gammaproteobacteria = experiment: Decrease in Gammaproteobacteria levels in cecum of ob/ob mouse at 1 to 3 mg/kg administered daily via oral gavage for 31 days by 16S rRNA gene high-throughput sequencing method; format: functional, organism-based
Method in brief: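 Male ob/ob mice dosed daily by gavage at 1.0 or 3.0 mg/kg, compared with vehicle group. DNA extracted from about 150 mg caecum contents. 16S rRNA V3–V4 region amplified and sequenced on Illumina HiSeq PE250. Community compared by NMDS/MRPP; discriminant taxa identified by LEfSe.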

Mus musculus [3] = experiment: Hypoglycemic activity in C57BL/6J DIO mouse assessed as decrease in blood glucose AUC at 0.3 to 3 mg/kg administered daily via oral gavage for 25 days by OGTT; format: functional, organism-based
Method in brief: (§2)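 Male ob/ob or high-fat-diet C57BL/6J mice dosed daily by gavage at 0.3–3.0 mg/kg. OGTT: glucose 2 g/kg orally after overnight fast. ITT: insulin 0.6 U/kg i.p. after 4 h fast. Glucometer readings at 0, 40, 80 and 120 min; AUC computed from the curves.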

Mus musculus [4] = experiment: Hypolipidemic activity in ob/ob mouse assessed as decrease in macrosteatosis at 3 mg/kg administered daily via oral gavage for 31 days by hematoxylin-eosin staining-based microscopic method; format: functional, organism-based
Method in brief: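 Male ob/ob mice dosed by gavage (soybean vehicle); liver and abdominal white adipose tissue fixed in 10% formaldehyde-PBS pH 7.4, paraffin-embedded, sectioned, stained with H&E, Oil Red O or sirius red, and examined by light microscopy.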

[5] = target: T1, 3-hydroxy-3-methylglutaryl-coenzyme A reductase (Sus scrofa) (UniProt Q1W675); experiment: (§3) Inhibition of pig liver microsomal HMG-CoA reductase by colorimetric method
T1 sequence (whole entry): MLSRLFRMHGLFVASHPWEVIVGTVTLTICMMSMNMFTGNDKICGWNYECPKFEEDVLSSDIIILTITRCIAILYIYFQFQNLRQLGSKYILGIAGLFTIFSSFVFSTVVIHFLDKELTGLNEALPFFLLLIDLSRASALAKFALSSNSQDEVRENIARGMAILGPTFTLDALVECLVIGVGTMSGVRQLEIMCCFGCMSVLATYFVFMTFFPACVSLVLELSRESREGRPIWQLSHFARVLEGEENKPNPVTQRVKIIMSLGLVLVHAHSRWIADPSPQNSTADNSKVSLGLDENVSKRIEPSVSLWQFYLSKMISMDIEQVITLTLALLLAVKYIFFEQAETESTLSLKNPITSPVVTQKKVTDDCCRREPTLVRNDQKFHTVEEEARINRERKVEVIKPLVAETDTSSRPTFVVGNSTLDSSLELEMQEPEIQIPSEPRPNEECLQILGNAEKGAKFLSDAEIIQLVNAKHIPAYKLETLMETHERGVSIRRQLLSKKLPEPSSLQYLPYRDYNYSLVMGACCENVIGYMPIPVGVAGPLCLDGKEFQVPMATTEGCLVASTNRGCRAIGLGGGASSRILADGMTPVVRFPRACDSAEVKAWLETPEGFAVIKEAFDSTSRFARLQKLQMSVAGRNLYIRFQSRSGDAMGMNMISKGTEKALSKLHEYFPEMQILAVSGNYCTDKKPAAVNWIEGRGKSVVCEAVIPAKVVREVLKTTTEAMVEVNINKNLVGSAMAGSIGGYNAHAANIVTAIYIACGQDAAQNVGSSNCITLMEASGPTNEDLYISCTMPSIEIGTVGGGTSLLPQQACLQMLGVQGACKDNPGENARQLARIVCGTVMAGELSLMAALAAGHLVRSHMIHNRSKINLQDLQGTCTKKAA
Method in brief: (§4)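 Pig liver microsomal HMG-CoA reductase; compounds tested at several concentrations, each in triplicate; control uses phosphate buffer instead of compound, blank uses buffer instead of enzyme. Absorbance read at 405 nm; % inhibition from blank-corrected OD of test versus control; IC50 fitted from the inhibition-concentration series.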

[6] = target: T2, 3-hydroxy-3-methylglutaryl-coenzyme A reductase (Sus scrofa, UniProt Q1W675); experiment: as §3; method in brief: as §4
T2 sequence (Q1W675 whole entry): T1 sequence (whole entry)

Mus musculus [7] = experiment: Toxicity in C57BL/6J mouse assessed as effect on plasma AST levels at 30 mg/kg administered daily via oral gavage for 3 months; format: organism-based; conditions: in vivo
Method in brief: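 Long-term safety study in C57BL/6J mice, 20 male and 20 female, sorted by gender, blood glucose and body weight into four groups (n = 10 each). Treated groups of each sex got 30.0 mg/kg daily by oral gavage in soybean vehicle. Vehicle groups got an equal volume of soybean. Dosing ran three months, with behavior, survival, body weight, blood glucose, liver function and organ coefficients recorded.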

Mus musculus [8] = experiment: Hypoglycemic activity in ob/ob mouse assessed as decrease in blood glucose AUC at 0.3 to 3 mg/kg administered daily via oral gavage for 27 days by ITT; format: functional, organism-based; method in brief: as §2
Mus musculus [9] = experiment: Hypolipidemic activity in antibiotic-treated ob/ob mouse assessed as decrease in hepatic LDL-C levels at 3 mg/kg administered daily via oral gavage for 3 weeks; format: functional, organism-based; method in brief: as §1
Mus musculus [10] = experiment: In vivo inhibition of alpha-glucosidase activity in ob/ob mouse assessed as reduction of blood glucose AUC at 0.3 to 3 mg/kg administered daily via oral gavage for 30 days by OSTT; format: functional, organism-based
Method in brief: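 Male ob/ob mice given 0.3–3.0 mg/kg daily by gavage; after overnight fast, sucrose (OSTT) or maltose (OMTT) 4.0 g/kg given orally; blood glucose by glucose meter at 0, 40, 80 and 120 min; AUC calculated from the time course.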

Mus musculus [11] = experiment: Hypolipidemic activity in C57BL/6J DIO mouse assessed as decrease in plasma triglyceride levels at 0.3 to 3 mg/kg administered daily via oral gavage for 5 weeks; format: functional, organism-based
Method in brief: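 High-fat-diet male C57BL/6J mice, n = 8 per group, daily gavage at 0.3–3.0 mg/kg in soybean vehicle for 5 weeks. Serum total cholesterol, triglycerides and free fatty acids measured.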

Mus musculus [12] = experiment: Reduction of plasma TNF-alpha levels in ob/ob mouse at 3 mg/kg administered daily via oral gavage for 31 days by ELISA relative to vehicle-treated control; format: functional, organism-based
Method in brief: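 Male ob/ob mice treated daily by gavage (soybean vehicle); plasma LPS and TNF-α quantified by ELISA kits. For antibiotic groups, ob/ob mice first received an oral antibiotic cocktail (ampicillin 1 g/L, vancomycin, neomycin, gentamycin, erythromycin) for three weeks, then 3.0 mg/kg/day; n = 8 per group.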

Mus musculus [13] = experiment: Hypolipidemic activity in antibiotic-treated ob/ob mouse assessed as decrease in plasma free fatty acid levels at 3 mg/kg administered daily via oral gavage for 3 weeks; format: functional, organism-based; method in brief: as §1

With CC(C)=CCC/C(C)=C/CCC1=C[C@H](c2ccc(C(C)(C)C)cc2)OC1=O the Activity (Mus musculus [1]) was “Active”, the AUC(0-inf) [2] was 280 ng·h/mL and the Activity (Gammaproteobacteria) was “Active”. The Activity (Mus musculus [3]) was “Active”, the Activity (Mus musculus [4]) was “Active” and the inhibition [5] was “Dose-dependent effect”. For the same compound, the IC50 [6] was 5.82 µM, the Activity (Mus musculus [7]) was “Non-Toxic” and the Activity (Mus musculus [8]) was “Active”. The Activity (Mus musculus [9]) was “inactive”, the inhibition (Mus musculus [10]) was “Active” and the Activity (Mus musculus [11]) was “Active”. For the same compound, the Activity (Mus musculus [12]) was “Active” and the Activity (Mus musculus [13]) was “inactive”.
